Results taken from PMC7511286 (European Journal of Drug Metabolism and Pharmacokinetics, 2020).
Entries after “also recorded” stand apart in the source; their conditions may differ.

Tests used:
Format in all cases: in vivo, human
[1] = Preliminary two-compartment population pharmacokinetic model on SAD and MAD data
How it was run: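 A two-compartment model with first-order absorption, inter-compartmental transfer and elimination was fitted to plasma concentrations. Data were fasted single-dose and multiple-dose only; fed and pre-dosing data were excluded and MAD outliers kept. Parameters were ka, V1/F, V2/F, CL/F and Q/F, with k10, k12 and k21 derived from clearance/volume. Values below LLOQ (0.1 μg/ml) were left-censored. No covariate testing.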

[2] = SAD study: single ascending oral dose pharmacokinetics; conditions: for CL/F: geometric mean (geometric %CV)
How it was run: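 Healthy males (n = 6 per group) took oral tablets either fasted (10 h overnight fast, continued 4 h) or 30 min after starting a standardized breakfast. Periods were separated by at least 14 days of washout. Plasma was sampled pre-dose to 168 h; urine was collected 24 h pre-dose and 24 h post-dose. LC-MS/MS used ESI−, LLOQ 0.1 μg/ml. CL/F = dose/AUC0–∞; Vz/F = CL/F/λz; values are geometric means.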

[3] = SAD study: safety and tolerability
How it was run: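 Healthy males aged 18–55 took oral tablets. Treatment-emergent AEs were recorded by clinical evaluation. Vital signs (blood pressure, pulse), 12-lead and Holter ECG, physical examination, and urine and plasma laboratory tests were also assessed. AEs of special interest were hematuria and retroperitoneal colicky pain with suspected or confirmed nephrolithiasis. Subjects were hospitalized around dosing.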

[4] = base model, inter-individual variability
[5] = single oral 10 mg, fed vs fasted

## COc1cccc(-c2ccc(NC(=O)C3=C(C(=O)O)CCC3)c(F)c2)c1 [IMU-838, vidofludimus calcium]
[1]; base model
  Correlation coefficient IIV CL/F and IIV V1/F: 0.387
  Exponential residual error: 41.6 %CV
  V1/F (volume in central compartment), population estimate: 2.98 L
  V2/F (volume in peripheral compartment), population estimate: 6.31 L
  ka (absorption rate), population estimate: 0.15 h⁻¹
[1]; base model, fasted SAD and MAD data without pre-dosing
  CL/F (apparent total clearance), population estimate: 4.47 mL/min
[1]; base model, derived, Eq. 2
  k12 (inter-compartmental rate constant): 0.124 h⁻¹
[1]; base model, derived, Eq. 3
  k21 (inter-compartmental rate constant): 0.0584 h⁻¹
[1]; [4]
  IIV on CL/F: 20.8 %CV
  IIV on V1/F: 49.4 %CV
[1]; human, plasma, oral
  half-life: 2.76 h
[1]; male, human, plasma, oral
  half-life: 33.1 h
  k el: 2.5e-05 s⁻¹
[2]; based on single-dose pharmacokinetics
  accumulation ratio regarding exposure expected following multiple daily dosing: ~2
[2]; single oral 10 mg
  urine samples with concentration below the LLOQ: all samples
[2]; single oral 10 mg, fasted vs fed
  effect of food on pharmacokinetics: Food did not impact the pharmacokinetics; also recorded: no detrimental effect of food intake
[2]; single oral 10 mg, fasted, n = 6
  CL/F: 4.064 (15.9) ml/min
[2]; [5]
  blood exposure higher after fed administration compared with fasted: about 32%
  geometric mean Cmax higher after fed compared with fasted: about 23%
[2]; single oral 10 mg, fed, n = 6
  CL/F: 3.090 (25.5) ml/min
[2]; single oral 20 mg
  urine samples with concentration below the LLOQ: four of six samples
[2]; single oral 20 mg, fasted, n = 6
  CL/F: 4.218 (17.2) ml/min
[2]; single oral 30 mg, fasted, n = 6
  CL/F: 3.633 (29.3) ml/min
[2]; single oral 40 mg, fasted, n = 5
  CL/F: 3.480 (21) ml/min
[2]; single oral 10 to 40 mg, fasted
  dose dependence of plasma pharmacokinetics: dose-linear
[2]; single oral 30 and 40 mg
  fraction of administered dose excreted in urine during single 24 h period: more than 1%
[3]; 10 mg fasted, n = 6
  TEAE Flatulence: subjects having the event: 1 (16.7) N (%)
  TEAE Headache: subjects having the event: 1 (16.7) N (%)
  TEAE Micturition urgency: number of events: 1
  TEAE Micturition urgency: subjects having the event: 1 (16.7) N (%)
  TEAE Viral upper respiratory tract infection: number of events: 2
  TEAE Viral upper respiratory tract infection: subjects having the event: 2 (33.3) N (%)
  TEAEs Total: number of events: 5
  TEAEs Total: subjects having the event: 3 (50.0) N (%)
[3]; 10 mg fed, n = 6
  TEAE Epistaxis: subjects having the event: 1 (16.7) N (%)
  TEAEs Total: number of events: 1
  TEAEs Total: subjects having the event: 1 (16.7) N (%)
[3]; 20 mg fasted, n = 6
  TEAE Headache: subjects having the event: 1 (16.7) N (%)
  TEAEs Total: number of events: 1
  TEAEs Total: subjects having the event: 1 (16.7) N (%)
[3]; 30 mg fasted, n = 6
  TEAE Opiates positive: number of events: 1
  TEAE Opiates positive: subjects having the event: 1 (16.7) N (%)
  TEAEs Total: number of events: 1
  TEAEs Total: subjects having the event: 1 (16.7) N (%)
[3]; 40 mg fasted, n = 5
  TEAE Rhinitis: subjects having the event: 1 (20.0) N (%)
  TEAEs Total: number of events: 1
  TEAEs Total: subjects having the event: 1 (20.0) N (%)
[3]; all single doses
  AEs of special interest (hematuria, retroperitoneal colicky pain): no AEs of special interest were observed
[3]; all single doses, 12 subjects
  total number of TEAEs: nine
[3]; single oral doses 10–40 mg
  tolerability: well tolerated
